# This is a sample that favours compounds with a hit; in the whole collection about 1.8% have one here.
# STAT3 inh = reduces IL-6 driven STAT3 reporter signal. inhibition, % at 5.5 µM. hit rate 0.89% among 190,000. U3A cells, IL-6 STAT3-luciferase reporter, luminescence; host cell line lacks STAT1;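 active means inhibition above the mean inhibition across all screened compounds plus 3 SD, cut at about 44% in these data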;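 further: 0% = DMSO only wells and 100% = 100 µM nifuroxazide control wells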
# PPC-1+TRAIL kill = kills PPC-1 cancer cells in the presence of TRAIL. PPC-1 cells + TRAIL, ATPLite viability luminescence. cell killing (% activity), % at 4 µM or 5 µM. hit rate 0.41% among 220,000. AID 1443;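 active means cell killing above 50% in the first pass at 4 µM, then a duplicate retest at 5 µM averaging 50% or more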;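 further: plate controls were cells with TRAIL plus DMSO for no effect and medium-only wells lacking cells for full effect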
# STAT3 activator = STAT3 signaling activation. U3A cells, IL-6 STAT3-luciferase reporter, luminescence; 100% = signal with IL-6 EC80 alone. activation (% of control), % at 5.6 µM. hit rate 0.91% among 190,000. AID 871;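 active means activation above the screen-wide mean of compound activation plus 3 SD, cut at about 130% in these data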;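 further: 0% = background luminescence of wells with medium and substrate only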
#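 Material: STAT3-luciferase reporter U3A cells. Controls: IL-6-treated wells, 100% activation. Read-out: % activation versus median of IL-6-stimulated wells. Probe or stimulus: IL-6 stimulus at 33 ng/mL final. Timing: compound 1 h, then IL-6 6 h at 37 °C. Signal: reporter luminescence signal.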
# STAT1 inh = STAT1 signaling inhibition | NIH 3T3 STAT1-luciferase reporter, IFN-gamma, luminescence | hit rate 0.35% among 200,000 | AID 920 | inhibition, % at 5.5 µM;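 active means inhibition above a set limit, the mean inhibition across all tested compounds plus 3 SD, cut at about 34% in these data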;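 further: 0% = IFN-gamma with DMSO and 100% = IFN-gamma with 300 µM nifuroxazide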
# TRAIL sens C8 = sensitizes caspase-8 expressing cells to TRAIL | NB7+C8 cells + TRAIL, ATPlite viability luminescence | inhibition (viability loss, TRAIL sensitization), % at 10 µM | hit rate 1% among 360,000 | AID 624354;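 active means compounds causing at least 50% loss of cell viability in the single-dose screen, relative to plate controls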
# PPC1 cytotox = kills PPC-1 cells; shares compounds with PPC-1+TRAIL kill; cytotoxicity, % at 5 µM; hit rate 50% among 1,200; PPC-1 viability, ATPlite luminescence, overnight;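 active means reconfirmed compounds whose average cytotoxicity reaches 50% or more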;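 further: 0% = DMSO-treated cells and 100% = wells holding medium but no cells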
# An asterisk follows results filed as active; . = no result shown.
SMILES,STAT3 inh,PPC-1+TRAIL kill,STAT3 activator,STAT1 inh,TRAIL sens C8,PPC1 cytotox
O=C1C=C(NCCN2CCOCC2)C(=O)c2cnccc21,82.9*,65.2*,28.2,53.1*,.,66.6*
CC(C)OC(=O)Nc1ccc2c(c1)N(C(=O)N1CCN(C)CC1)c1ccccc1CC2,.,74.5*,.,.,78.9*,73.5*
CCCCCNCc1ccc(Cl)cc1,10.9,-3.3,97.0,-8.2,0.1,.
CC1CCCCN1C(=O)CN1C(=O)CSc2ccc(S(=O)(=O)N3CCOCC3)cc21 (stereo not given),.,.,.,.,13.7,.
CC(/C=C/c1cccc([N+](=O)[O-])c1)=N/NC(=O)c1cccnc1,6.8,11.5,94.5,-6.6,10.4,.
Cc1cccc(/C=N/Nc2ccc3ccccc3n2)c1,101.6*,71.3*,15.6,90.3*,84.8*,72.1*
CCc1ccc(/C=N/NC(=O)c2ccccn2)cc1,.,72.5*,.,.,82.4*,71.1*
COc1ccc(-n2nc3cc(C)c(NC(C)=O)cc3n2)cc1,76.5*,64.0*,38.3,39.0*,73.6*,60.2*
O=C(Nc1cccc(F)c1)NC1CCN(Cc2ccccc2)CC1,7.3,11.9,98.5,0.8,1.8,.
CN(C)C(=O)CSc1cnc2ccccc2n1,-5.6,16.2,107.6,-4.5,-3.0,.
O=C(NC1CCOc2ccccc21)c1ccccn1 (stereo not given),.,.,.,.,7.5,.
CS(=O)c1nc(-c2ccc(Br)cc2)cc(-c2ccccc2)c1C#N (stereo not given),-21.9,71.2*,124.7,-15.4,81.0*,73.4*
NS(=O)(=O)c1cccc(NC(=S)NCc2ccc3c(c2)OCO3)c1,5.2,9.1,102.9,0.7,-4.6,0.2
COCCn1c(C)cc(/C=C2/SC(=O)N(C(C)C(=O)OC)C2=O)c1C (stereo not given),.,53.0*,.,.,62.6*,43.5
CC(C)(CNC(=O)c1ccc(NS(=O)(=O)c2ccc(Br)cc2)cc1)N1CCOCC1,.,.,.,.,1.1,.
CCCN1C(=O)/C(=C2\SC(N3CCCCC3)=NC2=O)c2ccccc21,-2.1,31.3,104.4,-29.3,42.6,15.6
CCCNC(=O)C1(C)CCCN(Cc2c(F)cccc2F)C1 (stereo not given),.,.,.,.,0.7,.
COc1cc(C)c(NC(=O)c2cccc(S(=O)(=O)N3CCCC3)c2)cc1OC,.,.,.,.,5.1,.
C=CCOc1ccc(C(c2c(C)n(C)n(-c3ccccc3)c2=O)c2c(C)n(C)n(-c3ccccc3)c2=O)cc1,.,.,.,.,2.2,.
Cc1ccc(S(=O)(=O)CCC(=O)OCc2cc(C)ccc2C)cc1,.,.,.,.,3.4,.
O=C(CCN1C(=O)/C(=C/c2ccccc2)SC1=S)Nc1ccccn1,.,.,.,.,-1.0,.
CCc1ccc(Nc2nnc(SCC(=O)NC(=O)CN3CCCC3=O)s2)cc1,.,.,.,.,39.5,.
Cc1nc2ccc(NC(=O)CSc3nnc(C)s3)cc2[nH]1,.,.,.,.,-0.9,.
Cc1nn(C)cc1/C=C/C(=O)c1cccs1,-18.3,23.4,118.7,-14.4,38.3,6.1
COc1ccc(NC(=O)c2cc(C(C)C)on2)c(OC)c1,-31.7,6.8,130.9,-42.8,-12.2,.
SMILES,STAT3 inh,PPC-1+TRAIL kill,STAT3 activator,STAT1 inh,TRAIL sens C8,PPC1 cytotox
c1ccc(-c2cc(-c3nn4c(-c5ccco5)nnc4s3)c3ccccc3n2)cc1,0.4,13.6,101.3,2.1,14.7,.
CCCN(CCC)c1ccc(/C=C/c2ccc3cc(OCC)ccc3n2)cc1,.,15.4,.,.,4.0,.
CCN(CC)CCn1c2c(c(SCC(=O)Nc3nc4ccccc4s3)nc1=O)CCC2,.,.,.,.,1.8,.
O=C(CCN1CCN(CCO)CC1)Nc1ccc(F)c(F)c1,7.3,-1.2,99.3,1.7,-6.2,5.2
Cc1ccc(/C=N/NC(=O)c2ccc3c(c2)OCCO3)s1,.,37.3,.,.,29.9,42.8
Cc1ccc(CN2CCC(Oc3cccc(C(=O)NCc4cccnc4)c3)CC2)o1,.,.,.,.,7.8,.
CCN1CCN(c2ccc(S(=O)(=O)N3CCCCC3)cc2NC(=O)c2ccccc2)CC1,.,.,.,.,21.2,.
CCOC(=O)c1nn(-c2ccc(C)cc2)cc1C(=O)c1ccccc1,6.5,39.1,93.4,-47.6,52.6*,44.9
Fc1ccc(-c2nc(-c3cccs3)no2)cc1,.,-2.6,.,.,1.5,.
O=C1C(Cl)=C(Nc2ccc(O)cc2)C(=O)c2ccccc21,.,29.1,.,.,89.0*,29.7
Fc1ccc(NC(=S)Nc2cccc3cnccc23)cc1,-27.3,3.9,131.3,17.5,-2.3,-3.3
CCCCC(=O)Nc1ccccc1Oc1ccccc1,7.4,-6.0,96.8,-1.6,-3.4,-14.1
OCCCNc1ncnc2c1ncn2[C@H]1CN(Cc2ccco2)C[C@@H](CO)O1,.,.,.,.,-18.5,.
Cc1ccc2nc(-c3ccncc3)[nH]c2c1,.,.,.,.,16.6,.
C=CCn1c(SCC(=O)NC(=O)NC)nnc1C1CCCCC1,14.2,3.8,94.6,1.0,7.3,.
CN(C)c1ccc(/C=C/c2ccc3ccccc3n2)cc1,.,92.5*,.,.,89.3*,91.9*
COCCn1c(C)cc(C2=NNC(=NC3CC3)SC2)c1C,103.3*,89.2*,10.1,96.6*,78.3*,88.1*
CCOc1ccccc1N1CCN(C(=O)C2c3ccccc3Oc3ccccc32)CC1,3.3,2.8,100.5,-1.2,14.5,-6.7
O=C(CN1C(=O)C2CCCCC2C1=O)Nc1ccc(OC(F)F)c(Cl)c1 (stereo not given),.,.,.,.,3.9,.
O=C(N/N=C/c1ccco1)C1CC1c1ccccc1 (stereo not given),-1.4,33.3,101.9,-1.7,-0.1,.
CCC(=O)Nc1ccc(-c2ccc(N3CCC(C)CC3)nn2)cc1,.,.,.,.,13.7,.
COc1ccccc1C(C(=O)NCc1ccccc1)N(C(=O)c1csnn1)C1CC1 (stereo not given),.,.,.,.,1.2,.
Cc1ccc(/C=C/c2nc3ccccc3s2)s1,70.2*,85.0*,43.4,43.8*,66.5*,82.9*
O=C1CC(c2ccccc2)Cc2nc(N3CCc4ccccc43)ncc21 (stereo not given),-4.5,.,103.6,-2.3,-8.9,.
C#CCOCCOCCOCCNc1nc(N2CCN(C(=O)[C@H](CCC(=O)O)n3cc([C@@H](N)[C@H](C)CC)nn3)CC2)nc(N2CCN(C(=O)[C@H](CCC(=O)O)n3cc([C@@H](N)CCSC)nn3)CC2)n1,.,.,.,.,-8.5,.
CCC(CC)Nc1ccc(C(CC(N)=O)NC(=O)c2ccccc2)cc1[N+](=O)[O-] (stereo not given),.,.,.,.,-7.9,.
CCN(CC)CCNC(=O)c1ccc2c(c1NCCO)C(=O)c1ccccc1C2=O,.,32.7,.,.,95.4*,26.6
COCC(C)N1CCC(Oc2cccc(C(=O)NCCc3ccccc3)c2)CC1 (stereo not given),.,.,.,.,-2.0,.

# Screening results deposited in PubChem by several laboratories.
